Assay outcomes (PubChem BioAssay)
CAL PDZ FP-1 = CAL PDZ peptide-binding inhibitors, primary screen, biochemical, fluorescence polarization, Cer-tagged CAL PDZ, HTS; Golgi-associated PDZ and coiled-coil motif-containing protein (Homo sapiens), Q9HD26; purified CAL PDZ, TMR-peptide fluorescence polarization, 1 h; inhibition, % at 20 µM; 330,000 tested, 0.02% active;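 active means highest replicate inhibition of at least 40%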
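material = purified tagged CAL PDZ domain construct (CerCALP) | buffer or medium = sodium phosphate/NaCl buffer pH 7.4 with TCEP, IgG, Thesit | reagent = TMR-labelled reporter peptide T*-PRC34 bound in PDZ groove | incubation = 1 h room-temperature incubation prior to read | measured by = fluorescence polarization (mP) | evaluation = percent inhibition from loss of millipolarization | control set = unlabelled peptide and DMSO controls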
PvdQ acylase = P. aeruginosa PvdQ acylase inhibitors, primary screen, biochemical, fluorescence, plate reader and imaging, single point. PvdQ acylase [Pseudomonas aeruginosa LESB58]. purified PvdQ acylase. inhibition, % at 10 µM. 340,000 tested, 0.063% active. AID 488965, 2010; in the data active means inhibition above about 30%, passing the limit was not always enough; inconclusive means no clear call, values can overlap the other calls
miR-122 sensor = miR-122 Renilla sensor signal increase in Huh7, primary screen, miR-122 inhibitor project, cell-based, single point, plate reader; Huh7 miR-122 Renilla luciferase sensor, 48 h; neutral wells = 0, positive control = 100; activation (reporter increase), % at 12.5 µM; 340,000 tested, 0.3% active; AID 602342, 2012;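 active means mean replicate activation score at least 90 and every replicate individually at or above 90; inconclusive means only one of the two criteria met; inactive means neither criterion met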;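 further: higher luciferase means less miR-122 activity so hits act as miR-122 inhibitors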
CAL PDZ FP-2 = untagged CAL PDZ binding inhibitors, primary screen, biochemical, fluorescence polarization, HTS | inhibition, % at 24.9 µM | AID 602252, 2012 | purified CAL PDZ, TMR-peptide fluorescence polarization, 1 h | 300,000 tested, 0.92% active;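 active means mean inhibition of at least 30% with at least half of replicates also reaching 30%; inconclusive means no clear call, values can overlap the other calls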
Each line names hits and unclear results; the compound was inactive in the other large screens; ! = a repeat was not active; [ ] = remark or other dose. A selection: hits, their analogues and other compounds. The true share with any hit is near 0.95%.

COC(=O)C(C(=O)OC)=C(/C=C/C=C/N(C)C)N(C)C	none (no result: CAL PDZ FP-1)
COc1ccc(C)cc1N(CC(=O)NC1CCCC1)C(=O)Cn1nnc(-c2ccc(C)o2)n1	CAL PDZ FP-2 103
CCc1ccc([C@@H]2C[C@H]3[C@@H](CN2S(=O)(=O)c2ccc(C)cc2)C(=O)C[C@@H](c2ccc(Cl)cc2)N3S(=O)(=O)c2ccc(C)cc2)cc1	none (no result: CAL PDZ FP-1, PvdQ acylase, CAL PDZ FP-2)
Cc1ccccc1-n1nnnc1SCC(=O)c1c(N)n(C)c(=O)n(C)c1=O	CAL PDZ FP-2 32
Cc1cc(C(=O)Nc2cccc3c2O[C@@H](CN(C)CC2CCCCC2)[C@@H](C)CN([C@@H](C)CO)C3=O)n(C)n1	miR-122 sensor 94[16.7 µM] (no result: CAL PDZ FP-1, PvdQ acylase, CAL PDZ FP-2)
COc1ccc(NS(=O)(=O)c2ccc3ccccc3c2)c2ncccc12	miR-122 sensor 104
Cc1ccc(NS(=O)(=O)c2ccc(C(=O)NC3CCN(Cc4ccccc4)CC3)cc2)cc1	none (no result: CAL PDZ FP-2)
C=CCNC(=S)NNC(=O)c1cccc(Br)c1	none (no result: miR-122 sensor)
O=C(NCc1ccc(Cl)cc1)c1cc2ccccc2oc1=O	none
O=C(COC(=O)c1cccc(S(=O)(=O)N2CCCCC2)c1)NC1CCCc2ccccc21 (stereo not given)	none (no result: miR-122 sensor)
N#CC(c1ccccc1)c1ccc(=O)[nH]n1 (stereo not given)	none (no result: miR-122 sensor)
CN(C)S(=O)(=O)n1cc(/C=C(\NC(=O)c2ccccc2Cl)C(=O)NCCCn2ccnc2)c2ccccc21	miR-122 sensor 125
CCOC(=O)c1sc(-c2ccc(Cl)cc2Cl)nc1O	CAL PDZ FP-2 49 (no result: miR-122 sensor)
CCCN(CC(=O)Nc1cc(C)on1)CC(=O)Nc1ccc(F)c(F)c1F	CAL PDZ FP-2 49 (no result: miR-122 sensor)
CCCNC(=O)c1ccccc1NC(=O)C1=CSCCO1	CAL PDZ FP-2 78
COc1ccc2[nH]c(O)c(N=NC(=O)c3ccc(NS(=O)(=O)c4cccs4)cc3)c2c1	CAL PDZ FP-2 46
COc1ccccc1NS(=O)(=O)c1cc(C(=O)NCC2CCCO2)ccc1C (stereo not given)	none (no result: miR-122 sensor)
C[C@H]1CN([C@@H](C)CO)C(=O)c2cc(NC(=O)NC3CCCCC3)ccc2O[C@@H]1CN(C)C(=O)Nc1ccccc1	miR-122 sensor 93.4[16.7 µM] (no result: CAL PDZ FP-1, PvdQ acylase, CAL PDZ FP-2)
O=[N+]([O-])c1ccc(-c2cnc3ccccc3n2)cc1	none
Cc1cc(C)c2c(c1)/C(=N/NC(=O)c1ccc(O)cc1)CCC2	CAL PDZ FP-2 69 (no result: miR-122 sensor)
Cc1ccc(C(=O)CCNc2cccc(Br)c2)o1	none
O=C(NCCC(=O)N1CCCC1)c1ccccc1Cl	CAL PDZ FP-2 39 (no result: miR-122 sensor)
Nc1c(Cl)cc(N=Nc2ccccc2)cc1Cl	CAL PDZ FP-2 active
CCCOc1ccc(S(=O)(=O)NCCN2CCOCC2)c2ccccc12	miR-122 sensor 199 (no result: CAL PDZ FP-2)
COc1ccccc1N1CCN(C2CCCN(C(=O)c3cc(C4CC4)on3)C2)CC1 (stereo not given)	CAL PDZ FP-2 128
O=C(Nc1ccccc1C(=O)Nc1ccccn1)c1ccc([N+](=O)[O-])cc1	CAL PDZ FP-2 43 (no result: miR-122 sensor)
COc1ccc(S(=O)(=O)N(C)C[C@@H]2Oc3c(NC(=O)C4CCCCC4)cccc3C(=O)N([C@H](C)CO)C[C@H]2C)cc1	none (no result: CAL PDZ FP-1, PvdQ acylase, CAL PDZ FP-2)
CN(C)S(=O)(=O)n1cc(/C=C(\NC(=O)c2ccccc2)C(=O)NCCCn2ccnc2)c2ccccc21	none (no result: CAL PDZ FP-2)
O=C1N(c2ccccc2)C[C@@H]2C[C@@H](c3cc4ccccc4o3)N3CCC[C@@]123	PvdQ acylase 42 (no result: CAL PDZ FP-1, miR-122 sensor)
COc1ccc(CN(C#N)c2nc(C)cc(C)n2)cc1	none
C/C=C/c1cnc2c(c1)C(=O)N([C@H](C)CO)C[C@@H](C)[C@H](CN(C)C(=O)Nc1ccc(OC)cc1)O2	none (no result: CAL PDZ FP-1, PvdQ acylase, CAL PDZ FP-2)
O=C(NC(c1ccccc1)c1ccccc1)c1ccccc1	none
Cc1ccc(S(=O)(=O)Nc2ccc3c(c2)C(=O)N([C@@H](C)CO)C[C@H](C)[C@H](CN(C)C(=O)Nc2ccc(F)cc2)OCCCC[C@@H](C)O3)cc1	miR-122 sensor 94.1[16.7 µM] (no result: CAL PDZ FP-1, PvdQ acylase, CAL PDZ FP-2)
CCn1c(=O)c2cc(S(=O)(=O)NCc3ccccc3)ccc2n(CC)c1=O	none
O=S(=O)(NCC(Nc1ccc(Cl)cc1)c1ccccc1)c1ccccc1 (stereo not given)	none
O=C(NCC1CCCN(Cc2cccc(F)c2)C1)c1cccc2ccccc12 (stereo not given)	CAL PDZ FP-2 68
Cc1ccc(CNc2nc(N)c([N+](=O)[O-])c(NCCO)n2)cc1	CAL PDZ FP-2 62
CCOC(=O)c1[nH]c(C)c(C(=O)Nc2ccccc2C)c1C	miR-122 sensor 138 (no result: CAL PDZ FP-2)
COc1ccc(C)cc1C(=O)C1CC(C(=O)O)C(C)(C)C1C (stereo not given)	none
CCOc1ccc(-c2cnc3ccccc3n2)cc1	PvdQ acylase 90 (no result: CAL PDZ FP-2)
COc1ccc(CCN2CC(O)=C(c3nc(C)cs3)C2=N)cc1OC	miR-122 sensor 129.8 (no result: CAL PDZ FP-2)
Cc1occc1C(=O)Nc1cccc(C(=O)NCc2ccccc2)c1	none (no result: CAL PDZ FP-2)
Cc1cccc(C(C#N)c2ccc(Cl)nn2)c1 (stereo not given)	PvdQ acylase 88.8
COC(=O)C1=C(C)NC(C)=C(C(=O)OC)C1C(=O)OC(C)C(=O)c1ccccc1 (stereo not given)	CAL PDZ FP-2 50!
O=C(Nc1ccccc1)/C(=C/c1cccnc1)NC(=O)c1ccccc1	none
CCOC(=O)c1c(NC(=O)C2CCCCC2)sc2c1CCN(CC)C2	CAL PDZ FP-2 45
Cc1ccc(NS(=O)(=O)c2c(C(=O)N3CCOCC3)c(C)n(C)c2C)cc1	none
Cc1ccc(C)c(NC(=S)NCCN(C2CCCCC2)C2CCCC2)c1	CAL PDZ FP-2 65
CCOc1ccccc1CNC(=O)CN1C(=O)CSc2ccc(S(=O)(=O)N3CCOCC3)cc21	CAL PDZ FP-2 active
NS(=O)(=O)c1ccc(CNC(=O)c2ccc(Cl)c(S(=O)(=O)NCc3ccccc3)c2)cc1	none
Cc1cc(Br)ccc1SCC(=O)OCC(=O)Nc1ncc(C(F)(F)F)cc1Cl	none
O=C(CNc1cccc([N+](=O)[O-])c1)NCCCc1ccccc1	CAL PDZ FP-2 38.4
CC(=O)c1ccc(-c2ccc(C(=O)NCC(c3ccc(F)cc3)N3CCOCC3)o2)cc1 (stereo not given)	CAL PDZ FP-2 142
COc1ccccc1NC(=O)Cn1c([N+](=O)[O-])cnc1C	CAL PDZ FP-2 64
OC(c1ccc(Cl)c(Cl)c1)c1ncc(-c2ccccc2Cl)[nH]1 (stereo not given)	none (no result: CAL PDZ FP-1, PvdQ acylase, CAL PDZ FP-2)
CCc1nnc(NC(=O)c2nn(-c3ccccc3)nc2C)s1	none (no result: miR-122 sensor)
Cc1nnsc1C(=O)NC1CCCc2c1cnn2-c1ccccc1F (stereo not given)	none
COc1cc(C(=O)NC(c2ccccc2)c2ccccc2)cc(OC)c1OC	CAL PDZ FP-2 51
Cc1cnc(C(=O)Nc2ccc(S(=O)(=O)NCC(C)C)cc2)cn1	none (no result: miR-122 sensor, CAL PDZ FP-2)
COC(=O)CCC(=O)N1CCOCCOCCOCC1	CAL PDZ FP-2 40 (no result: miR-122 sensor)
CCC(=O)N1CCc2cc(OC)c(OC)cc2C1COc1ccc(C(=O)OC)cc1 (stereo not given)	none
C=CCn1c(NC(=O)c2ccco2)nc2ccccc21	CAL PDZ FP-1 61, CAL PDZ FP-2 94
